Hits are enriched below; roughly 4.1% of the tested compounds scored in any of these assays.
UPR CHOP act: activators of apoptotic CHOP UPR arm, primary screen, cell-based, CHO-CHOP luciferase reporter, luminescence, uHTS. UPR activation; percent of tunicamycin response over DMSO baseline. activation, % at 10 µM. 330,000 tested, 0.34% active;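 active = at 10 µM dose, activation of 40% or more, normalized to positive control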
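Assay system: CHO cells with stable CHOP pathway luciferase reporter; Buffer or medium: F12 plus 10% serum; Times: 16-18 h cell attachment, then 6 h compound exposure, 37 °C; Signal: luciferase luminescence; Read-out basis: percent activation relative to tunicamycin control; Control set: tunicamycin high control, DMSO low control.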
UPR XBP1 act: activators of adaptive XBP1 UPR arm, primary screen, cell-based, CHO-XBP1 luciferase reporter, luminescence, uHTS. IRE1-XBP1 UPR activation; percent of tunicamycin response, DMSO as zero. activation, % at 20 µM. 330,000 tested, 0.33% active;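 active = versus positive control, 20 µM dose yields 30% or more activation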
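Test system: CHO-XBP1 luciferase reporter cells | Buffer or medium: Serum-containing F12 medium, 10% FBS | Schedule: 6 h compound exposure at 37 °C, 5% CO2 | Detection: Steady-Glo luciferase glow luminescence, 10 min after reagent addition | Read-out basis: Activation, % of tunicamycin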
Apaf-1 inh: inhibitors of human Apaf-1 apoptosome, primary screen, biochemical, DEVD-Rh110 fluorescence, uHTS; reconstituted apoptosome caspase-3 activity; inhibition, % at 20 µM; 330,000 tested, 0.71% active; active = inhibition of at least 40% at 20 µM
Target sequence (O14727 whole entry, looked up): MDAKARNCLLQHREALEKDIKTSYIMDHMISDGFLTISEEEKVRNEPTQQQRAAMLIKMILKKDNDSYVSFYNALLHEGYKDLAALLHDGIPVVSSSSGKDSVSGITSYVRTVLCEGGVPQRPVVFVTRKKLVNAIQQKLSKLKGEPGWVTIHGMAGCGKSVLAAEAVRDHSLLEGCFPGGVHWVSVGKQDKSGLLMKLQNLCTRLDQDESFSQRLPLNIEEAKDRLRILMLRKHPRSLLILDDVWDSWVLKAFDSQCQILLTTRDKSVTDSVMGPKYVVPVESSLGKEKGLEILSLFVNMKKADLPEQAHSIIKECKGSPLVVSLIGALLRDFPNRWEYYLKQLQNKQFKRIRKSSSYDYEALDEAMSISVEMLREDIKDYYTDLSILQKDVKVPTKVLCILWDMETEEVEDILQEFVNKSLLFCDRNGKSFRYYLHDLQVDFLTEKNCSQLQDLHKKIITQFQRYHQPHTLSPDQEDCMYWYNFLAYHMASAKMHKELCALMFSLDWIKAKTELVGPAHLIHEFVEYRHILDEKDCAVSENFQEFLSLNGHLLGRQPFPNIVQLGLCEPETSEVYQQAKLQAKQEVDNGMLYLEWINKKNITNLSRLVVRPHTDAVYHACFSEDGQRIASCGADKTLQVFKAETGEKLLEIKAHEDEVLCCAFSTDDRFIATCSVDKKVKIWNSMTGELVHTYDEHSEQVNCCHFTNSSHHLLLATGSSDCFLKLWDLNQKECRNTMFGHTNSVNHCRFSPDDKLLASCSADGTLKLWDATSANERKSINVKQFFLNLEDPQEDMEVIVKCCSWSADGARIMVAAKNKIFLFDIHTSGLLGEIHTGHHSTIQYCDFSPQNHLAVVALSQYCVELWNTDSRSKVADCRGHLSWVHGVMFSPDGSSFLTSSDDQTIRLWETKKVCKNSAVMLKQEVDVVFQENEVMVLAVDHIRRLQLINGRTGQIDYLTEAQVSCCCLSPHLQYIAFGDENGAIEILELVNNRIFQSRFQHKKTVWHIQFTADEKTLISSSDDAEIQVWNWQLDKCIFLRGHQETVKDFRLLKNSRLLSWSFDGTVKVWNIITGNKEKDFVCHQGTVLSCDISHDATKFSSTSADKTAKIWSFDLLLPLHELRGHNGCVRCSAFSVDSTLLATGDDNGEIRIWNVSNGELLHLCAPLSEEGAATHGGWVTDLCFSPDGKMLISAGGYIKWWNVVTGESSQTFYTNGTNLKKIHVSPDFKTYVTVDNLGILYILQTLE
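detection = Rh110 fluorescence intensity | test system = biochemical Apaf-1 apoptosome reconstitution | also added = cytochrome c and DEVD-Rh110 substrate | schedule = 30 min plus 50 min, RT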
Mdm2-MdmX inh: inhibitors of human Mdm2-MdmX association, primary screen, cell-based, luminescence, split luciferase, SaOS-2, uHTS | SaOS-2 split-luciferase Mdm2/MdmX complementation | inhibition, % at 8 µM | 330,000 tested, 3% active | Protein Mdm4 (Homo sapiens) + E3 ubiquitin-protein ligase Mdm2 (Homo sapiens), …;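 active = inhibition of at least 50% at 8 µM in the primary screen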
UBC13 polyUb: UBC13 polyubiquitin chain formation inhibitors, primary screen, biochemical, TR-FRET, uHTS; Ubiquitin-conjugating enzyme E2 N (Homo sapiens), P61088; inhibition, % at 20 µM; 330,000 tested, 0.47% active; AID 485273, 2010; in the data active = inhibition above about 45%, passing the limit was not always enough
Mdm2-MdmX conf: Mdm2-MdmX complex disruptors, retested hits, confirmation, luminescence, single concentration; shares compounds with Mdm2-MdmX inh; 10,000 tested, 55% active; inhibition, % at 8 µM; Mdm2-MdmX binding, luminescent assay; in the data active = inhibition above about 40%
FLuc counter: full-length luciferase signal inhibition, confirmation, counter-screen for Mdm2/MdmX interaction inhibitor project, cell-based, single concentration, SaOS-2 | shares compounds with Mdm2-MdmX inh | SaOS-2 full-length luciferase counterscreen, luminescence | inhibition, % at 8 µM | 6,200 tested, 77% active;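 active = mean inhibition at 8 µM reaching about 37%, which flags the compound as non-specific, limit read from the data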;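 also: p53-null SaOS-2 cells with luciferase driven by a doxycycline-inducible promoter; compound on cells about two nights before reading with doxycycline added after day one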
Hits are given with their value; i = inactive; nt = no result given.

SMILES | UPR CHOP act | UPR XBP1 act | Apaf-1 inh | Mdm2-MdmX inh | UBC13 polyUb | Mdm2-MdmX conf | FLuc counter
N#CC1=C(N)Oc2cc(N)ccc2C1c1ccc(F)cc1F (configuration not stated) | i | i | i | 59 | i | i | nt
O=C(NNC(=O)c1ccc(Br)o1)c1csc(N2CCOCC2)n1 | i | i | i | i | i | nt | nt
O=C(O)c1nn(CCOc2cccc(Cl)c2)c(=O)c2ccccc12 | i | i | i | i | i | nt | nt
Cc1ccc2nc(-c3ccccn3)c(Nc3ccccc3C)n2c1 | i | i | i | 86 | i | 75 | i
Cc1ccccc1N(C(=O)c1snc(C(N)=O)c1N)C(C(=O)NC1CCCC1)c1ccco1 (configuration not stated) | i | i | i | i | i | nt | nt
COc1ccccc1N1CCN(CCCNC(=O)C2CCCN(c3ncnc4c3nc3n4CCCCC3)C2)CC1 (configuration not stated) | i | i | i | 50.3 | i | i | nt
O=S(=O)(NCc1ccc2c(c1)OCO2)c1ccc(F)c(F)c1 | i | i | i | i | i | nt | nt
CN(C(=O)Cn1c(=O)oc2ccccc21)C1CCCCC1 | i | i | i | i | i | nt | nt
Cc1ccc(S(=O)(=O)N2CCN(C(=O)COC(=O)c3cnc(C)cn3)CC2)c(C)c1 | i | i | i | i | i | nt | nt
COc1ccc(-c2cc(C(F)(F)F)n3ncc(C(=O)NCC4CCCO4)c3n2)cc1OC (configuration not stated) | i | i | i | 57 | i | i | nt
COc1cccc(/C=C2\SC(=S)N(CCCC(=O)Nc3cc(C)on3)C2=O)c1 | i | i | i | 52 | i | 58 | 70
COc1ccc(CNC(=O)c2cccc(-c3ccc(C)c4ccccc34)n2)cc1 | i | i | i | i | i | nt | nt
Cc1cccc(OCCn2c(NC(=O)c3ccco3)nc3ccccc32)c1 | i | i | i | 51.0 | i | 40.7 | 59.3
CC(C(=O)O/N=C(\N)c1ccccn1)c1ccc([N+](=O)[O-])cc1 (configuration not stated) | i | i | i | i | i | nt | nt
O=C(O)c1cccc(NC(=S)NC(NC(=O)c2cccc([N+](=O)[O-])c2)C(Cl)(Cl)Cl)c1 (configuration not stated) | i | i | i | i | i | nt | nt
CCOc1ccc(-n2nnnc2-c2nc3ccccc3s2)cc1 | i | i | i | 74 | i | 49 | 89
CC(Sc1ncnc2sc(-c3ccccc3)cc12)C(=O)NCC1CCCO1 (configuration not stated) | i | i | i | 67.4 | i | 59.4 | 91.0
Nc1c2nc(-c3ccccc3)[nH]c(=O)c2nc(=O)n1-c1ccccc1 | i | i | i | 63 | i | i | nt
CC(C)(C)OC(=O)N1CCC(NC(=O)c2nc[nH]c2C(=O)NC2CCN(C(=O)OC(C)(C)C)CC2)CC1 | i | i | i | i | i | nt | nt
c1cc2c(cc1C1=NNC(=NC3CC3)SC1)OCCO2 | i | i | i | 92 | i | 86 | 56
CSc1cccc(NC(=S)N(CCCN2CCCC2)Cc2cccn2Cc2ccc(Cl)cc2)c1 | i | i | i | 73 | i | 44 | 63
O=C(c1cn(Cc2ccccc2)nc1-c1ccccc1)N1CCN(c2ccccn2)CC1 | i | i | i | 53 | i | 50 | 71
CCCCc1ccc(N/C(N)=N/c2nc(C)cc(C)n2)cc1 | i | i | i | 66 | i | i | nt
CC(CC(=O)N1CCc2ccccc21)S(=O)(=O)c1ccc2c(c1)NC(=O)CO2 (configuration not stated) | i | i | i | i | i | nt | nt
O=C(O)c1ccccc1OC(C(=O)Nc1cc(Cl)cc(Cl)c1)c1ccccc1 (configuration not stated) | i | i | i | 76 | i | i | nt
SMILES | UPR CHOP act | UPR XBP1 act | Apaf-1 inh | Mdm2-MdmX inh | UBC13 polyUb | Mdm2-MdmX conf | FLuc counter
N=c1c2c(n(Cc3ccc(Cl)c(Cl)c3)c3c1CCC3)CCCC2 | i | i | i | 74 | i | 52 | 45
COc1ccc(N(C)C(=O)C2CCN(S(=O)(=O)c3cccc4nonc34)CC2)cc1 | i | i | i | i | i | nt | nt
O=C(N/N=C/c1ccc(O)cc1O)c1ccc(CN2C(=O)c3cccc4cccc2c34)cc1 | i | i | i | 75 | i | 75 | i
COc1cc(C(=O)Nc2ccc3c(c2)CCCN3C(=O)c2ccco2)c([N+](=O)[O-])cc1OC | i | i | i | i | i | nt | nt
Cc1cccc(NC(=O)c2cc(=O)[nH]c3ccccc23)c1 | i | i | i | i | i | nt | nt
NS(=O)(=O)c1ccc(CCNC(=O)COC(=O)C2COc3ccccc3O2)cc1 (configuration not stated) | i | i | i | i | i | nt | nt
CC(=O)Nc1ccc(S(=O)(=O)Nc2cccc3cccnc23)cc1 | i | i | i | i | i | nt | nt
Cc1cc(Br)cc2c(C(=O)NCC3CCCO3)cc(-c3cccs3)nc12 (configuration not stated) | i | i | i | 55.9 | i | i | nt
CC1=Nn2c(nnc2-c2ccccc2F)SC1 | i | i | i | i | i | nt | nt
COCCN1C(=O)C(=O)/C(=C(/O)c2ccc(S(=O)(=O)N3CCOCC3)cc2)C1c1cccc(Cl)c1 (configuration not stated) | i | i | i | i | i | nt | nt
N=c1c2c(-c3ccccc3)c(-c3ccccc3)n(Cc3ccco3)c2ncn1CCCO | i | i | i | 61 | i | i | 59
Nc1nc(Nc2cccc(Cl)c2)n[nH]1 | i | i | i | i | i | nt | nt
O=C(c1ccccc1-c1ccccc1)N1CCN(c2ccccn2)CC1 | i | i | i | 59 | i | 58 | 50
O=C(c1cc2ccccc2[nH]1)N(Cc1cccnc1)CC1CCCN(C2CCCCC2)C1 (configuration not stated) | i | i | i | i | i | nt | nt
COc1ccccc1NC(=O)CCN1C(=O)/C(=C\c2cc(OC)c(OC)c(OC)c2)SC1=S | i | i | i | 52 | i | i | nt
O=C(N/N=C/c1ccccc1O)C1CC(=O)N(c2ccc(F)cc2)C1 (configuration not stated) | i | i | i | 52 | i | i | 44
CCCn1c(NC(=O)c2ccc(Cl)c(S(=O)(=O)N3CCCC3)c2)nc2ccccc21 | i | i | i | 80.7 | i | 69.1 | 43.1
OC(CNCc1ccc(Cl)cc1)C(F)(F)F (configuration not stated) | i | i | i | i | i | nt | nt
O=C(CSc1nc2c(sc3ccccc32)c(=O)n1CCCN1CCCC1)NCc1ccco1 | i | i | i | i | i | nt | nt
Cc1ccc2cc3cc(C(=O)NCc4ccc5c(c4)OCO5)oc3nc2c1 | i | i | i | 68.4 | i | i | nt
CC(=O)Nc1ccc(S(=O)(=O)N2CCN(CC(=O)N3CCOCC3)CC2)cc1 | i | i | i | i | i | nt | nt

Compound activity deposited in PubChem by Sanford-Burnham Center for Chemical Genomics.
